The record followed here is ChEMBL document CHEMBL2311298, “2H-chromene derivatives bearing thiazolidine-2,4-dione, rhodanine or hydantoin moieties as potential anticancer agents” (Eur J Med Chem, 2013).

The term pIC50 denotes the IC50 on a negative log10 scale, so that one unit is a factor of ten.

pIC50: −log10 of the molar value.

Assay [1] concerns MOLT-4. Description: Anticancer activity against human MOLT4 cells assessed as cell viability after 72 hrs by MTT reduction assay. The class given is functional, cell-based. Conditions: MOLT-4, 72 h. The method in brief: (§1)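 Cells grown in RPMI 1640 with 10% FBS, 100 units/ml penicillin-G and streptomycin, 37 °C, 5% CO2. A549, MCF-7 and NIH/3T3 grown as monolayers, K562 and MOLT-4 in suspension. Seeding densities (cells/ml): A549 40,000, K562 40,000, MCF-7 30,000, MOLT-4 40,000, NIH/3T3 50,000. Overnight at 37 °C, then 3-4 concentrations added.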
(Tetrazolium assays rely on reduction of a dye to a coloured formazan, in cell work by metabolically active cells.)

Assay [2] deals with MOLT-4. The experiment in a line: Anticancer activity against human MOLT4 cells assessed as cell viability at 50 uM after 72 hrs by trypan blue exclusion assay. The class given is functional. The following applies: MOLT-4, 72 h, read-out: Activity. The method in brief: (§2)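 MOLT-4 cells in RPMI 1640 with 10% FBS, grown in suspension at 37 °C, 5% CO2. Cells exposed for 72 h as in the MTT assay, with each compound at a single concentration. Suspension mixed 1:1 with trypan blue. Clear (viable) and blue cells counted on a hemocytometer. Percent viable cells expressed relative to control wells.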

Another assay relates to NIH3T3. The experiment in a line: Anticancer activity against mouse NIH/3T3 cells assessed as cell viability after 72 hrs by MTT reduction assay. The following applies: NIH3T3, 72 h. The class given is cell-based. The method in brief:
as §1

The subject of another assay is K562. The experiment in a line: Anticancer activity against human K562 cells assessed as cell viability after 72 hrs by MTT reduction assay. The class given is functional, cell-based. Conditions: K562, 72 h. The method in brief: as §1
In a further assay the test system is MCF7. The experiment in a line: Anticancer activity against human MCF7 cells assessed as cell viability after 72 hrs by MTT reduction assay. The following applies: MCF7, 72 h. The class given is functional, cell-based. The method in brief: as §1
In a further assay the test system is A549. Description: Anticancer activity against human A549 cells assessed as cell viability after 72 hrs by MTT reduction assay. The class given is functional, cell-based. Conditions: A549, 72 h. The method in brief: as §1
The subject of assay [3] is MOLT-4. The experiment in a line: Anticancer activity against human MOLT4 cells assessed as cell viability at 40 uM after 72 hrs by trypan blue exclusion assay. The class given is functional. Conditions: MOLT-4, 72 h, read-out: Activity. The method in brief: as §2
Assay [4] relates to MOLT-4. The experiment in a line: Anticancer activity against human MOLT4 cells assessed as cell viability at 20 uM after 72 hrs by trypan blue exclusion assay. The class given is functional. The following applies: MOLT-4, 72 h, read-out: Activity. The method in brief:
as §2

The test system of assay [5] is MOLT-4. The experiment in a line: Anticancer activity against human MOLT4 cells assessed as cell viability at 25 uM after 72 hrs by trypan blue exclusion assay. The class given is functional. The following applies: MOLT-4, 72 h, read-out: Activity. The method in brief:
as §2

Assay [6] relates to MOLT-4. Description: Anticancer activity against human MOLT4 cells assessed as cell viability at 100 uM after 72 hrs by trypan blue exclusion assay. The class given is functional. The following applies: MOLT-4, 72 h, read-out: Activity. The method in brief: as §2
Assay [7] deals with MOLT-4. The experiment in a line: Anticancer activity against human MOLT4 cells assessed as cell viability at 75 uM after 72 hrs by trypan blue exclusion assay. The class given is functional. The following applies: MOLT-4, 72 h, read-out: Activity. The method in brief: as §2
Assay [8] deals with MOLT-4. The experiment in a line: Anticancer activity against human MOLT4 cells assessed as cell viability at 65 uM after 72 hrs by trypan blue exclusion assay. The class given is functional. The following applies: MOLT-4, 72 h, read-out: Activity. The method in brief: as §2
The test system of assay [9] is MOLT-4. The experiment in a line: Anticancer activity against human MOLT4 cells assessed as cell viability at 10 uM after 72 hrs by trypan blue exclusion assay. The class given is functional. Conditions: MOLT-4, 72 h, read-out: Activity. The method in brief:
as §2

Consider `O=C1NC(=S)S/C1=C\C1=Cc2ccccc2OC1`, for which the negative logarithm of the IC50 (pIC50) with MOLT-4 [1] was 4.28; with NIH3T3 it was 4.14; with K562 it was 4.26; in the assay on MCF7, 4.16; in the assay on A549, 4.14. Also, in the assay with MOLT-4 [2], the viability at 50 µM is 49.3%.

On to `O=C1NC(=O)/C(=C/C2=Cc3cc(Br)ccc3OC2)S1`, for which the pIC50 is 4.26 in the assay with MOLT-4 [1]; 4.25 in the assay with NIH3T3; 4.30 in the assay on K562; 4.24 in the assay on MCF7; 4.10 in the assay with A549. Moreover, in the assay with MOLT-4 [2], the viability at 50 µM is 52.7%.

Regarding `O=C1NC(=S)S/C1=C\C1=Cc2cc(Br)ccc2OC1`, the pIC50 in the assay on MOLT-4 [1] is 4.42; in the assay with NIH3T3, 4.56; with K562, 4.47; in the assay on MCF7 it was 4.39; with A549 it was 4.29. For the same compound, the viability at 40 µM with MOLT-4 [3] is 46.7%.

`O=C1NC(=O)/C(=C/C2=Cc3ccccc3OC2)N1`: the pIC50 with MOLT-4 [1] is 4.67; in the assay with NIH3T3 it was 3.74; in the assay with K562, 4.25; in the assay on MCF7 it was 5.09; with A549, 4.53. In addition, the viability at 20 µM in the assay on MOLT-4 [4] amounted to 53.3%.

Consider `CC1Oc2ccc(Br)cc2C=C1/C=C1\NC(=O)NC1=O` (racemic), for which, in the assay with MOLT-4 [5], the viability at 25 µM turned out to be 41.3%. For the same compound, the pIC50 with MOLT-4 [1] is 4.61; in the assay on NIH3T3 it was 4.60; with K562, 4.97; in the assay on MCF7, 4.82; with A549 it was 4.76.

As for `O=C1NC(=O)/C(=C/C2=Cc3ccccc3OC2)S1`, the viability at 100 µM in the assay with MOLT-4 [6] is 53.4%. The pIC50 with MOLT-4 [1] is 4.00; in the assay on NIH3T3, below 3.70; in the assay on K562, 4.00; in the assay on MCF7, 4.00; in the assay with A549, 3.72.

`O=C1NC(=O)/C(=C/C2=Cc3cc(Br)ccc3OC2)N1`: the pIC50 in the assay on MOLT-4 [1] is 4.11; with NIH3T3, 4.44; in the assay with K562 it was 4.10; in the assay on MCF7, 4.29; with A549, 4.71. In addition, the viability at 75 µM in the assay with MOLT-4 [7] was determined as 60.1%.

As to `CC1Oc2ccc(Br)cc2C=C1/C=C1\SC(=O)NC1=O` (racemic), the pIC50 in the assay with MOLT-4 [1] is 4.19; in the assay on NIH3T3 it was 4.25; with K562, 4.11; in the assay with MCF7 it was 4.17; in the assay with A549, 4.18. Moreover, in the assay with MOLT-4 [8], the viability at 65 µM worked out at 53.3%.

On to `O=C(O)CN1C(=O)/C(=C/C2=Cc3cc(Br)ccc3OC2)SC1=S`, for which the pIC50 with MOLT-4 [1], in the assay with K562, with MCF7 and in the assay with A549 was below 4.60 throughout.

For the compound `CCN1C(=O)S/C(=C\C2=Cc3cccc(OC)c3OC2)C1=O`, the pIC50 in the assay on MOLT-4 [1] was 4.88; in the assay on NIH3T3, 4.12; in the assay with K562, 4.04; in the assay with MCF7, 4.05; in the assay on A549 it was below 3.70. In the assay with MOLT-4 [9], the viability at 10 µM came out at 53.2%.

On to `CCN1C(=O)S/C(=C\C2=Cc3cc(Br)ccc3OC2C)C1=O` (racemic), for which the pIC50 with MOLT-4 [1], with K562, in the assay on MCF7 and in the assay on A549 was below 4.00 throughout.

As to `CC1Oc2ccc(Br)cc2C=C1/C=C1/C(=O)NC(=N)N1C` (racemic), the pIC50 with MOLT-4 [1] is 4.25; in the assay with NIH3T3 it was 4.06; in the assay with K562, 4.29; in the assay on MCF7, 4.07; in the assay on A549 it was 3.92. Moreover, the viability at 50 µM in the assay with MOLT-4 [2] was found to be 54.3%.

For the compound `CC1Oc2ccc(Br)cc2C=C1/C=C1\SC(=S)N(CC(=O)O)C1=O` (racemic), the pIC50 in the assay with MOLT-4 [1], with K562, in the assay on MCF7 and in the assay with A549 was below 4.30 each time.

In the case of `O=C(O)CN1C(=O)/C(=C/C2=Cc3ccccc3OC2)SC1=S`, the pIC50 with MOLT-4 [1], in the assay with K562, with MCF7 and with A549 was below 4.00 each time.

Regarding `CN1C(=N)NC(=O)/C1=C/C1=Cc2ccccc2OC1`, the pIC50 in the assay on MOLT-4 [1] is 4.14; in the assay on NIH3T3 it was 3.98; with K562, 4.02; in the assay with MCF7, 3.83; in the assay on A549 it was 4.05. For the same compound, in the assay with MOLT-4 [7], the viability at 75 µM came out at 49.5%.

With `CC1Oc2ccc(Br)cc2C=C1/C=C1\SC(=S)NC1=O` (racemic), the pIC50 in the assay with MOLT-4 [1] was 4.69; in the assay with NIH3T3, 4.54; in the assay with K562, 4.50; in the assay with MCF7, 4.70; in the assay on A549, 4.32. Also, the viability at 20 µM with MOLT-4 [4] turned out to be 53.1%.

In the case of `CCN1C(=O)S/C(=C\C2=Cc3ccccc3OC2)C1=O`, the pIC50 in the assay on MOLT-4 [1], in the assay with K562, with MCF7 and in the assay on A549 was below 3.70 in each case.

Turning to `CC1Oc2ccc(Br)cc2C=C1/C=C1\SC(=O)N(C)C1=O` (racemic), the pIC50 in the assay with MOLT-4 [1], with K562, with MCF7 and in the assay with A549 was below 4.30 throughout.

Take `COc1cccc2c1OCC(/C=C1\SC(=S)N(CC(=O)O)C1=O)=C2`: the pIC50 in the assay on MOLT-4 [1], in the assay with K562, with MCF7 and in the assay with A549 was below 3.70 in each case.

Take `CN1C(=O)S/C(=C\C2=Cc3ccccc3OC2)C1=O`: the pIC50 in the assay on MOLT-4 [1], with K562, with MCF7 and in the assay on A549 was below 4.00 in each case.
